The results in this text go back to ChEMBL document CHEMBL1154776, “Probes for narcotic receptor mediated phenomena. 39. Enantiomeric N-substituted benzofuro[2,3-c]pyridin-6-ols: synthesis and topological relationship to oxide-bridged phenylmorphans” (J Med Chem, 2009).

In assay [1] the target is T1, Mu-type opioid receptor (Homo sapiens, UniProt P35372). Conditions: CHO.
The target in assay [2] is T1, Mu-type opioid receptor. Kind of assay: biochemical. Format: cell-based, CHO.
Assay [3] addresses T1, Mu-type opioid receptor. Nature of the assay: Agonist activity at human recombinant mu opioid receptor expressed in CHO cells assessed as stimulation of [35S]GTPgammaS binding after 3 hrs by liquid scintillation counting relative to DAMGO. Format: functional, cell-based. The method, boiled down: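 Same [35S]GTPγS membrane assay in hMOR-CHO: 50 pM radioligand, 10 μM GDP, 3 h at 25 °C, GF/B filtration, scintillation counting.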

The target in assay [4] is Delta-type opioid receptor (Homo sapiens, UniProt P41143). Kind of assay: Displacement of [3H]DADLE from human recombinant delta opioid receptor expressed in CHO cells. The assay is classed as cell-based. Summed up: (§1)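 Stably transfected CHO cells (hDOR-CHO for [3H]DADLE, hKOR-CHO for [3H]U69,593) grown in DMEM with 10% FBS and G-418 (0.10-0.2 mg/mL) under 5% CO2 at 37 °C. Monolayers harvested and frozen at −80 °C before membrane use; n=3.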
Sequence of Delta-type opioid receptor (P41143 whole entry): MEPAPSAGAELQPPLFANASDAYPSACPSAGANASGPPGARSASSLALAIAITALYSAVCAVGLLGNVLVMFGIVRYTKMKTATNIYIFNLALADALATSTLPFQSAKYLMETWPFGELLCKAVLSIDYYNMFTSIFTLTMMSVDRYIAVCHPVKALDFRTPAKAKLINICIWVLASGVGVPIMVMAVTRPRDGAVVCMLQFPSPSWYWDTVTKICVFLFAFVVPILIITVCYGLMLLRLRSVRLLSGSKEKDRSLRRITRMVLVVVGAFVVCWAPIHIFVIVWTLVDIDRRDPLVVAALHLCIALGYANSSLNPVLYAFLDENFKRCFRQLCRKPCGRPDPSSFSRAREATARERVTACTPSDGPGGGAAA
On the technique in general: Displacement assays read how much labelled ligand stays bound in the presence of the test substance.

In assay [5] the target is T1, Mu-type opioid receptor. Kind of assay: Agonist activity at human recombinant mu opioid receptor expressed in CHO cells assessed as stimulation of [35S]GTPgammaS binding after 3 hrs by liquid scintillation counting. The assay is classed as functional, cell-based. Summed up:
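hMOR-CHO membranes (50 μg protein) grown in DMEM/F-12 with 10% FBS and G-418. Incubated 3 h at 25 °C with 50 pM [35S]GTPγS in 50 mM Tris-HCl pH 7.4, 100 mM NaCl, 10 mM MgCl2, 1 mM EDTA, 1 mM DTT, 10 μM GDP and 0.1% BSA. Nonspecific binding defined with 40 μM GTPγS. Bound label separated on GF/B filters and scintillation counted; n=3.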
(In general: GTPγS resists hydrolysis and so accumulates on activated G proteins.)

In assay [6] the target is Kappa-type opioid receptor (Homo sapiens, UniProt P41145). Kind of assay: Displacement of [3H]U69593 from human recombinant kappa opioid receptor expressed in CHO cells. Format: cell-based. The method, boiled down:
as §1

pKi: −log10 of the molar value.

T1 sequence (P35372 whole entry): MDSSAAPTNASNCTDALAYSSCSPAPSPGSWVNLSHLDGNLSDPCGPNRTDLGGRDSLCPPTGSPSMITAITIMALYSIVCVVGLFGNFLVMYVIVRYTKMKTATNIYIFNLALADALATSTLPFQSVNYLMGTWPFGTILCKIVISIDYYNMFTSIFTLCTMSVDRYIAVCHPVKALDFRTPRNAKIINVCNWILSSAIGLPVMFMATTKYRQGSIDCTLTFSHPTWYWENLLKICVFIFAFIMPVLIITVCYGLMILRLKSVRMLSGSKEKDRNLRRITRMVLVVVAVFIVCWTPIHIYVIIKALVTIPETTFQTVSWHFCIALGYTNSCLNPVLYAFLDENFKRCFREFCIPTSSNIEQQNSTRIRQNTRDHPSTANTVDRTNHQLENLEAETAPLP
Sequence of Kappa-type opioid receptor (P41145 whole entry): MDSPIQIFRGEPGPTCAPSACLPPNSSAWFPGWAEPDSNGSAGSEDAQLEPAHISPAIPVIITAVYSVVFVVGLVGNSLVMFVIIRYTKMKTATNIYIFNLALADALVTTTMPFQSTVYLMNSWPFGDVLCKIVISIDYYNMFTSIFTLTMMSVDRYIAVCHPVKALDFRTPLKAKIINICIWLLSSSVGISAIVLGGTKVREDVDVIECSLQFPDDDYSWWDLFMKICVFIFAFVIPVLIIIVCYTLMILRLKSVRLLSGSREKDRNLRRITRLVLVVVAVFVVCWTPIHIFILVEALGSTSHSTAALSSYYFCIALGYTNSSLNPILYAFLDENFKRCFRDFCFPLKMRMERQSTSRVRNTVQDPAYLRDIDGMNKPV

Consider `CC[C@@]12CCNC[C@@H]1Oc1ccc(O)cc12`, for which the Ke in assay [1] was determined as 95 nM. In assay [2], this molecule gave a negative-log Ki (pKi) of 7.32.
As for `CC[C@]12CCN(C[C@@H](O)c3ccccc3)C[C@H]1Oc1ccc(O)cc12`, in assay [3], the Emax stood at 100%. Moreover, the pKi is 5.60 in assay [4] and 6.22 in assay [2].
On to `CC[C@]12CCN(C)C[C@H]1Oc1ccc(O)cc12`, for which the maximal effect (Emax) in assay [3] is 45%. Also, the results for the pKi in assay [4] and in assay [2] were 5.37 and 5.88, respectively. The ED50 in assay [5] worked out at 241 nM.
Regarding `CC[C@@]12CCN(C)C[C@@H]1Oc1ccc(O)cc12`, the pKi in assay [6] was 6.35; in assay [4], 5.87; in assay [2] it was 7.80.
In the case of `CC[C@@]12CCN(C[C@H](O)c3ccccc3)C[C@@H]1Oc1ccc(O)cc12`, the pKi in assay [6] was 5.96; in assay [4] it was 6.09; in assay [2], 7.10.
The matching figures for `CC[C@@]12CCN(C[C@@H](O)c3ccccc3)C[C@@H]1Oc1ccc(O)cc12`: 6.38, 6.35 and 8.03.
For `CC[C@]12CCN(C[C@H](O)c3ccccc3)C[C@H]1Oc1ccc(O)cc12`, the Emax in assay [3] was found to be 36%. Further, the values for the pKi in assay [6], in assay [4] and in assay [2] were 5.02, 5.51 and 5.88, respectively.
As for `CC[C@]12CCNC[C@H]1Oc1ccc(O)cc12`, the maximum response (Emax) in assay [3] is 97%. Moreover, the ED50 in assay [5] came to 150 nM. In addition, in assay [2], the pKi is 5.46.
In the case of `CC[C@]12CCN(CCc3ccccc3)C[C@H]1Oc1ccc(O)cc12`, the Emax in assay [3] was found to be 84%. The pKi in assay [6] is 5.63; in assay [4] it was 5.57; in assay [2], 6.70. The ED50 in assay [5] is 24 nM.

For orientation: pKi means −log10 of the Ki, conventionally taken in molar units. The Emax is the maximal effect, on the per cent scale that the assay sets.
